Experimental data from ChEMBL document CHEMBL1145371, “Synthesis and preliminary evaluation of mono-[123I]iodohypericin monocarboxylic acid as a necrosis avid imaging agent” (Bioorg Med Chem Lett, 2007).
Values joined by “and” are separate entries in the source; they are usually repeats but may differ in a detail not shown here. Identical values can stand only once. Each block holds one compound with its values, some of them ahead of it.

Key:
Blood [1] = assay: Biodistribution in blood of NMRI mouse at 185 KBq, iv after 4 hrs; type: ADME, organism-based; conditions: in vivo
Blood [2] = assay: Biodistribution in blood of NMRI mouse at 185 KBq, iv after 24 hrs; type: ADME, organism-based; conditions: in vivo
[3] = Biodistribution in carcass of NMRI mouse at 185 KBq, iv after 30 mins; type: ADME, organism-based; conditions: in vivo, 0.5 h
Urinary bladder [4] = assay: Biodistribution in bladder of NMRI mouse at 185 KBq, iv after 30 mins; type: ADME, organism-based; conditions: in vivo, 0.5 h
Urinary bladder [5] = assay: Biodistribution in bladder of NMRI mouse at 185 KBq, iv after 4 hrs; type: ADME, organism-based; conditions: in vivo
Urinary bladder [6] = assay: Biodistribution in bladder of NMRI mouse at 185 KBq, iv after 24 hrs; type: ADME, organism-based; conditions: in vivo
Kidney [7] = assay: Biodistribution in kidney of NMRI mouse at 185 KBq, iv after 30 mins; type: ADME, organism-based; conditions: in vivo, 0.5 h
Kidney [8] = assay: Biodistribution in kidney of NMRI mouse at 185 KBq, iv after 4 hrs; type: ADME, organism-based; conditions: in vivo
Kidney [9] = assay: Biodistribution in kidney of NMRI mouse at 185 KBq, iv after 24 hrs; type: ADME, organism-based; conditions: in vivo
Liver [10] = assay: Biodistribution in liver of NMRI mouse at 185 KBq, iv after 30 mins; type: ADME, organism-based; conditions: in vivo, 0.5 h
Liver [11] = assay: Biodistribution in liver of NMRI muse at 185 KBq, iv after 4 hrs; type: ADME, organism-based; conditions: mouse, in vivo
Liver [12] = assay: Biodistribution in liver of NMRI mouse at 185 KBq, iv after 24 hrs; type: ADME, organism-based; conditions: in vivo
[13] = Biodistribution in spleen + pancreas of NMRI mouse at 185 KBq, iv after 30 mins; type: ADME, organism-based; conditions: in vivo, 0.5 h
[14] = Biodistribution in spleen + pancreas of NMRI mouse at 185 KBq, iv after 24 hrs; type: ADME, organism-based; conditions: in vivo
Lung = assay: Biodistribution in lung of NMRI mouse at 185 KBq, iv after 24 hrs; type: ADME, organism-based; conditions: in vivo
[15] = Biodistribution in intestine + faeces of NMRI mouse at 185 KBq, iv after 30 mins; type: ADME, organism-based; conditions: in vivo, 0.5 h
[16] = Biodistribution in intestine + faeces of NMRI mouse at 185 KBq, iv after 4 hrs; type: ADME, organism-based; conditions: in vivo
[17] = Biodistribution in intestine + faeces of NMRI mouse at 185 KBq, iv after 24 hrs; type: ADME, organism-based; conditions: in vivo
Brain [18] = assay: Biodistribution in brain of NMRI mouse at 185 KBq, iv after 30 mins; type: ADME, organism-based; conditions: in vivo, 0.5 h
Brain [19] = assay: Biodistribution in brain of NMRI mouse at 185 KBq, iv after 4 hrs; type: ADME, organism-based; conditions: in vivo
Brain [20] = assay: Biodistribution in brain of NMRI mouse at 185 KBq, iv after 24 hrs; type: ADME, organism-based; conditions: in vivo
Blood [21] = assay: Biodistribution in blood of NMRI mouse at 185 KBq, iv after 30 mins; type: ADME, organism-based; conditions: in vivo, 0.5 h
[22] = Biodistribution in carcass of NMRI mouse at 185 KBq, iv after 4 hrs; type: ADME, organism-based; conditions: in vivo
[23] = Biodistribution in carcass of NMRI mouse at 185 KBq, iv after 24 hrs; type: ADME, organism-based; conditions: in vivo
[24] = Partition coefficient, log P of the compound; type: physicochemical; conditions: octanol/water
Summary of the method: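 Octanol/buffer partitioning against 0.025 M phosphate buffer, pH 7.4; log P reported as mean ± deviation of n = 6 determinations.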

Drug uptake (Blood [1]): 28.2 % ID/g
SMILES: Cc1cc(O)c2c(=O)c3c(O)cc(O)c4c5c(O)c([123I])c(O)c6c(=O)c7c(O)cc(C)c8c1c2c(c34)c(c78)c65

Drug uptake (Blood [1]): 1.6 %ID and 0.6 % ID/g
Drug uptake (Blood [2]): 0.1 %ID
Drug uptake [3]: 13.2 %ID
Drug uptake (Urinary bladder [4]): 0.3 %ID
Drug uptake (Urinary bladder [5]): 7.1 %ID
Drug uptake (Urinary bladder [6]): 21.1 %ID
Drug uptake (Kidney [7]): 2.9 %ID and 4.4 % ID/g
Drug uptake (Kidney [8]): 2.6 %ID and 4.8 % ID/g
Drug uptake (Kidney [9]): 1 %ID and 1.9 % ID/g
Drug uptake (Liver [10]): 64.4 %ID and 33.7 % ID/g
Drug uptake (Liver [11]): 22.4 %ID and 13.2 % ID/g
Drug uptake (Liver [12]): 4.7 %ID and 2.7 % ID/g
Drug uptake [13]: 1.3 %ID and 3.9 % ID/g
Drug uptake [14]: 0.2 %ID and 0.5 % ID/g
Drug uptake (Lung): 0.1 %ID and 0.2 % ID/g
Drug uptake [15]: 13.2 %ID
Drug uptake [16]: 50.5 %ID
Drug uptake [17]: 69.4 %ID
Drug uptake (Brain [18]): 0 %ID
Drug uptake (Brain [19]): 0 %ID
Drug uptake (Brain [20]): 0 %ID
Drug uptake (Blood [21]): 3.3 %ID and 1.3 % ID/g
Drug uptake [22]: 10.3 %ID
Drug uptake [23]: 2.8 %ID
logP [24]: 1.47
SMILES: Cc1cc(O)c2c(=O)c3c(O)cc(O)c4c5c(O)c([123I])c(O)c6c(=O)c7c(O)cc(C(=O)O)c8c1c2c(c34)c(c78)c65
